Values after ≈ are worked out from the molar mass of the structure shown.

For data set [1], the system named is Mycobacterium kansasii. Nature of the data set: Antimycobacterial activity against Mycobacterium kansasii CNTC My 335/80 after 21 days. The data set is classed as functional. The following applies: 504 h. The method, boiled down:
(§1)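 MIC in Sula semi-synthetic medium at 37 °C. M. kansasii 6509/96 is a clinical isolate; M. kansasii CNTC My 235/80 comes from the Czech national collection. Compounds were dissolved in DMSO (max. 5% DMSO in water) and tested at 1000, 500, 250, 125, 62, 31, 16, 8, 4, 2 and 1 μmol L⁻¹. MIC was read after 7, 14 and 21 days.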

Data set [2] concerns Mycobacterium avium. The data set can be described thus: Antimycobacterial activity against Mycobacterium avium CNTC My 330/88 after 21 days. The data set is classed as functional. The following applies: CNTC My 330/88, 504 h. The essentials: (§2)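 Sula semi-synthetic medium at 37 °C. Compounds were dissolved in DMSO (max. 5% DMSO in water) and added to the medium at 1000, 500, 250, 125, 62, 31, 16, 8, 4, 2 and 1 μmol L⁻¹. MIC was read after 7, 14 and 21 days of incubation at 37 °C. Strains came from the Czech National Collection of Type Cultures.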

The subject of data set [3] is Mycobacterium tuberculosis. The data set can be described thus: Antimycobacterial activity against Mycobacterium tuberculosis CNTC My 331/88 ATCC 27294 after 14 days. The note with it: CNTC My 331/88 ATCC 27294, 336 h. The data set is classed as functional. The method, boiled down: as §2
In data set [4] the test system is PBMC. Nature of the data set: Cytotoxicity against human PBMC by MTT assay. It counts as cell-based. The essentials:
(§3)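 MTT viability assay in RPMI-1640 without phenol red with 10% FCS and 2 mM L-glutamine, at 37 °C and 5% CO₂. HepG2 seeded at 5×10³ cells/well; fresh human PBMC at 2.0×10⁵ cells/well. After 24 h, cells were exposed overnight in serum-free medium, then given MTT (2 mg mL⁻¹) for 4 h. Formazan dissolved in DMSO, OD540 minus OD620, compared with untreated controls. IC50 taken from dose-response curves; two independent experiments, 4–8 parallels.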
(Formazan colour is commonly taken as a measure of viable cells.)

Data set [5] has as its system HepG2. Nature of the data set: Cytotoxicity against human HepG2 cells by MTT assay. It counts as cell-based. The essentials: as §3
In data set [6] the test system is Mycobacterium kansasii. The data set can be described thus: Antimycobacterial activity against Mycobacterium kansasii 6509/96 isolate after 21 days. It counts as functional. The note with it: 6509/96, 504 h. The method, boiled down: as §1
The test system of data set [7] is Mycobacterium kansasii. The data set can be described thus: Antimycobacterial activity against Mycobacterium kansasii CNTC My 335/80 after 7 days. It counts as functional. The following applies: 168 h. The method, boiled down: as §1
Data set [8] has as its system Mycobacterium avium. The data set can be described thus: Antimycobacterial activity against Mycobacterium avium CNTC My 330/88 after 14 days. The data set is classed as functional. The following applies: CNTC My 330/88, 336 h. The essentials: as §2
Data set [9] is described as follows: Selectivity index, ratio of IC50 for human HepG2 cells to MIC for Mycobacterium tuberculosis CNTC My 331/88 ATCC 27294. It counts as functional. The essentials:
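HepG2 human hepatoma cells in RPMI-1640 without phenol red with 10% FCS, 2 mM L-glutamine and gentamycin, at 37 °C and 5% CO₂. Seeded at 5×10³ cells/well and grown 24 h, then treated overnight in serum-free medium. Read-out was MTT (4 h), formazan dissolved in DMSO, OD540 minus OD620. IC50 was taken from dose-response curves, two experiments with 4–8 parallels. MIC was measured in Sula medium.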

The test system of data set [10] is Mycobacterium kansasii. Nature of the data set: Antimycobacterial activity against Mycobacterium kansasii 6509/96 isolate after 14 days. The data set is classed as functional. The following applies: 6509/96, 336 h. The method, boiled down: as §1
Data set [11] deals with Mycobacterium tuberculosis. The data set can be described thus: Antimycobacterial activity against Mycobacterium tuberculosis CNTC My 331/88 ATCC 27294 after 21 days. It counts as functional. The following applies: CNTC My 331/88 ATCC 27294, 504 h. The method, boiled down:
as §2

Data set [12] concerns Mycobacterium kansasii. Nature of the data set: Antimycobacterial activity against Mycobacterium kansasii CNTC My 335/80 after 14 days. The data set is classed as functional. The following applies: 336 h. The method, boiled down: as §1
For data set [13], the system named is Mycobacterium kansasii. The data set can be described thus: Antimycobacterial activity against Mycobacterium kansasii 6509/96 isolate after 7 days. It counts as functional. The note with it: 6509/96, 168 h. The method, boiled down:
as §1

The nature of data set [14]: Stability of compound in 0.0005 HCl buffer assessed as pseudo-first order rate constant at pH 3.3 by UV-vis spectroscopic analysis. The data set is classed as physicochemical. The essentials: (§4)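 Hydrolytic stability followed by diode-array UV-vis at 37 ± 0.1 °C on ca. 5×10⁻⁵ mol L⁻¹ solutions. Ionic strength was set to 1 mol L⁻¹ with KCl; buffer pH was checked with a glass electrode. Spectra recorded over 200–500 nm with time. Pseudo-first-order k_obs was fitted from the absorbance-time curve at 267 nm.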

Data set [15] is described as follows: Stability of compound in N-Methylmorpholine buffer assessed as pseudo-first order rate constant at pH 7.86 by UV-vis spectroscopic analysis. The data set is classed as physicochemical. The method, boiled down: as §4
Data set [16] in a line: Stability of compound in 0.01 M HCl buffer assessed as pseudo-first order rate constant at pH 2 by UV-vis spectroscopic analysis. The data set is classed as physicochemical. The method, boiled down:
as §4

A short description of data set [17]: Stability of compound in 0.001 HCl buffer assessed as pseudo-first order rate constant at pH 3 by UV-vis spectroscopic analysis. It counts as physicochemical. The essentials:
as §4

Data set [18] can be described thus: Stability of compound in phosphate buffer assessed as pseudo-first order rate constant at pH 5.81 by UV-vis spectroscopic analysis. The data set is classed as physicochemical. The method, boiled down: as §4
Data set [19] can be described thus: Stability of compound in TRIS buffer assessed as pseudo-first order rate constant at pH 8.92 by UV-vis spectroscopic analysis. It counts as physicochemical. The method, boiled down:
as §4

Data set [20] can be described thus: Stability of compound in carbonate buffer assessed as pseudo-first order rate constant at pH 9.71 by UV-vis spectroscopic analysis. It counts as physicochemical. The essentials: as §4
The nature of data set [21]: Stability of compound in 0.005 M HCl buffer assessed as pseudo-first order rate constant at pH 2.3 by UV-vis spectroscopic analysis. It counts as physicochemical. The method, boiled down:
as §4

A short description of data set [22]: Stability of compound in methoxyacetate buffer assessed as pseudo-first order rate constant at pH 3.35 by UV-vis spectroscopic analysis. The data set is classed as physicochemical. The method, boiled down:
as §4

A short description of data set [23]: Stability of compound in 0.1 M KOH buffer assessed as pseudo-first order rate constant at pH 13 by UV-vis spectroscopic analysis. The data set is classed as physicochemical. The method, boiled down: as §4
Data set [24] is described as follows: Stability of compound in 0.005 M KOH buffer assessed as pseudo-first order rate constant at pH 11.7 by UV-vis spectroscopic analysis. It counts as physicochemical. The method, boiled down:
as §4

Data set [25] in a line: Stability of compound in imidazole buffer assessed as pseudo-first order rate constant at pH 7.23 by UV-vis spectroscopic analysis. It counts as physicochemical. The essentials:
as §4

Data set [26] is described as follows: Stability of compound in 0.007 M HCl buffer assessed as pseudo-first order rate constant at pH 2.16 by UV-vis spectroscopic analysis. It counts as physicochemical. The essentials: as §4
Data set [27] is described as follows: Stability of compound in acetate buffer assessed as pseudo-first order rate constant at pH 4.55 by UV-vis spectroscopic analysis. The data set is classed as physicochemical. The essentials: as §4

By MIC is commonly meant the lowest concentration found to suppress growth. The term IC50 denotes the concentration at which inhibition is half-maximal. The low end stands for greater potency, the high end for weaker potency. As to `O=C(N/N=C/Nc1cc(Cl)ccc1O)c1ccncc1`, the MIC was 250 µM (≈ 72.7 µg/mL) in data set [1]; 500 µM (≈ 145 µg/mL) in data set [2]; 2 µM (≈ 0.581 µg/mL) in data set [3]; 32 µM (≈ 9.3 µg/mL) in data set [6]; 125 µM (≈ 36.3 µg/mL) in [7]; 500 µM (≈ 145 µg/mL) in [8]. In addition, the minimal inhibitory concentration (MIC) amounted to 16 µM (≈ 4.65 µg/mL) in data set [10], 2 µM (≈ 0.581 µg/mL) in data set [11], 250 µM (≈ 72.7 µg/mL) in data set [12] and 8 µM (≈ 2.33 µg/mL) in data set [13]. Further, the results for the IC50 in [4] and in data set [5] were 75 µM and 21.8 µM, respectively. In data set [9], the Ratio is 10.9.

As to `O=C(N/N=C/Nc1ccc(Br)c(F)c1)c1ccncc1`, the MIC turned out to be 250 µM (≈ 84.3 µg/mL) in data set [1]; 250 µM (≈ 84.3 µg/mL) in data set [2]; 1 µM (≈ 0.337 µg/mL) in data set [3]; 16 µM (≈ 5.39 µg/mL) in [6]; 62.5 µM (≈ 21.1 µg/mL) in data set [7]; 250 µM (≈ 84.3 µg/mL) in [8]. Besides, the MIC in data set [10] was 8 µM (≈ 2.7 µg/mL); in data set [11] it was 1 µM (≈ 0.337 µg/mL); in data set [12], 250 µM (≈ 84.3 µg/mL); in data set [13] it was 8 µM (≈ 2.7 µg/mL). In addition, the Activity in [14] amounted to 0.000322 s⁻¹; in data set [15], 0.000012 s⁻¹; in data set [16], 0.00285 s⁻¹; in data set [17] it was 0.000514 s⁻¹; in [18], 0.000071 s⁻¹; in data set [19], 0.000055 s⁻¹. In addition, the Activity turned out to be 0.0000445 s⁻¹ in [20]; 0.0017 s⁻¹ in data set [21]; 0.000425 s⁻¹ in data set [22]; 0.0000691 s⁻¹ in [23]; 0.00011 s⁻¹ in [24]; 0.000013 s⁻¹ in [25]. Moreover, the results for the Activity in data set [26] and in data set [27] were 0.00192 s⁻¹ and 0.000114 s⁻¹, respectively. The IC50 was found to be 326 µM in data set [4] and 162 µM in [5]. Besides, the Ratio in [9] came to 162.

(Values after ChEMBL document CHEMBL1909504, “New series of isoniazid hydrazones linked with electron-withdrawing substituents” (Eur J Med Chem, 2011).)
